In ChEMBL document CHEMBL1157235, “Lupane and oleanane triterpenoids from the cones of Liquidamber styraciflua” (2006) one finds EC50 and Activity data, which are given here for eight compounds.

Assay [1] deals with A549. Description: Cytotoxicity against human A549 cells after 72 hrs by MTT assay. The assay is classed as functional. The note with it: A549, 72 h, read-out: ED50 (the source's name). A digest of the protocol:
(§1)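 Cells were grown in RPMI-1640 with 10% FBS at 37 °C under humidified 5% CO2 and seeded at 1 × 10^4 cells/well with compounds for 72 h. MTT (5 mg/mL stock) was then added for 4 h at 37 °C. Formazan was solubilized with acidic SDS (0.02 N HCl in 20% SDS), and absorbance was read at 570 nm against a 620 nm reference.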

Assay [2] concerns P388. Kind of assay: Cytotoxicity against mouse P388 cells after 72 hrs by MTT assay. The assay is classed as functional. To be noted: P388, 72 h, read-out: ED50 (the source's name). Put shortly: as §1
Background: Tetrazolium assays rely on reduction of a dye to a coloured formazan, in cell work by metabolically active cells.

Assay [3] concerns A549. Description: Cytotoxicity against human A549 cells at 40 uM after 72 hrs by MTT assay. The assay is classed as functional, cell-based.
Assay [4] has as its system P388. Kind of assay: Cytotoxicity against mouse P388 cells at 40 uM after 72 hrs by MTT assay. The assay is classed as functional, cell-based.

Activity calls are given as the source filed them. No cut-off for these calls is given here.

`CC1(C)CC[C@]2(C(=O)O)CC[C@]3(C)C(=CC[C@@H]4[C@@]5(C)CCC(=O)C(C)(C)[C@@H]5[C@H](O)C[C@]43C)[C@@H]2C1`: the EC50 in assay [1] was determined as 33.5 µM; in assay [2] it was 18.5 µM. Turning to `C=C(CO)[C@@H]1CC[C@]2(C(=O)O)CC[C@]3(C)[C@H](CC[C@@H]4[C@@]5(C)CCC(=O)C(C)(C)[C@@H]5[C@H](O)C[C@]43C)[C@@H]12`, the outcome in assay [3] and in assay [4] was inactive.

Regarding `CC(=O)[C@@H]1CC[C@]2(C(=O)O)CC[C@]3(C)[C@H](CC[C@@H]4[C@@]5(C)CCC(=O)C(C)(C)[C@@H]5[C@H](O)C[C@]43C)[C@@H]12`, the outcome in assay [3] and in assay [4] was inactive. With `COc1cc([C@@H]2c3cc4c(cc3[C@@H](O[C@@H]3O[C@@H]5CO[C@@H](C)O[C@H]5[C@H](O)[C@H]3O)[C@H]3COC(=O)[C@H]23)OCO4)cc(OC)c1O` [ETOPOSIDE], the EC50 in assay [1] was determined as 3.76 µM. Regarding `C=C(C)[C@@H]1CC[C@]2(C(=O)O)CC[C@]3(C)[C@@H](CC[C@@H]4[C@@]5(C)CCC(=O)C(C)(C)[C@@H]5[C@H](O)C[C@]43C)[C@@H]12`, the EC50 in assay [1] was no less than 40 µM; in assay [2] it was 32.7 µM. For the compound `CC(=O)OC[C@]12CC[C@@H](O)C(C)(C)C1CC[C@]1(C)[C@@H]2CC=C2[C@@H]3CC(C)(C)CC[C@]3(C(=O)O)CC[C@]21C` (stereo not given in full), the results for the EC50 in assay [1] and in assay [2] were 13.3 µM and 28.2 µM, respectively. For `C=C(C)[C@@H]1CC[C@]2(C(=O)O)CC[C@]3(C)[C@H](CC[C@@H]4[C@]56CC[C@@](O)(OC5)C(C)(C)[C@@H]6CC[C@]43C)[C@@H]12` the same measures were 29.9 µM and 22.3 µM. Taken in the same sequence, the figures for `CC1(C)CC[C@]2(C(=O)O)CC[C@]3(C)C(=CC[C@@H]4[C@]56CC[C@@](O)(OC5)C(C)(C)[C@@H]6CC[C@]43C)[C@@H]2C1` [LANTANOLIC ACID] were 26.5 µM and 24 µM.
